Source: ChEMBL document CHEMBL2146476, “Discovery of selective glucocorticoid receptor modulator MK-5932” (Bioorg Med Chem, 2011)
Calls of active or inactive are those of the source. The rule behind the calls is not given here.

Experiments:
Rattus norvegicus [1] = experiment: Antiinflammatory activity in oxazolone-induced Sprague-Dawley rat chronic dermatitis model at 0.5 to 5 mg/kg, po qd administered after 7 days of oxazolone sensitization measured after 4 to 5 hrs last post treatment on day 14; type: functional, organism-based
Method in brief: (§1)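 Intact 6-month-old female Sprague-Dawley rats sensitized with oxazolone on ventral abdomen on Day 0. One randomly selected ear challenged with oxazolone on Days 7 and 9, other ear given vehicle. Daily oral dosing for 7 d from Day 7, with 6-methylprednisolone or DEX as positive controls. Blood taken ~4-5 h after last dose for plasma insulin. Inflammation read as inter-ear thickness difference.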

Rattus norvegicus [2] = experiment: Toxicity in oxazolone-induced Sprague-Dawley rat chronic dermatitis model assessed as increase in plasma insulin level at 0.5 to 5 mg/kg, po qd administered after 7 days of oxazolone sensitization measured after 4 to 5 hrs last post treatment on day 14; type: organism-based; design: route oral; conditions: in vivo; method in brief: as §1
[3] = molecular target: T1, Glucocorticoid receptor (Homo sapiens) (UniProt P04150); experiment: Transactivation activity at GR-mediated modulation of MMTV promoter activity in human HeLa cells transfected with luciferase gene linked to MMTV promoter after 16 hrs by luciferase reporter gene assay; type: cell-based
T1 sequence (whole entry): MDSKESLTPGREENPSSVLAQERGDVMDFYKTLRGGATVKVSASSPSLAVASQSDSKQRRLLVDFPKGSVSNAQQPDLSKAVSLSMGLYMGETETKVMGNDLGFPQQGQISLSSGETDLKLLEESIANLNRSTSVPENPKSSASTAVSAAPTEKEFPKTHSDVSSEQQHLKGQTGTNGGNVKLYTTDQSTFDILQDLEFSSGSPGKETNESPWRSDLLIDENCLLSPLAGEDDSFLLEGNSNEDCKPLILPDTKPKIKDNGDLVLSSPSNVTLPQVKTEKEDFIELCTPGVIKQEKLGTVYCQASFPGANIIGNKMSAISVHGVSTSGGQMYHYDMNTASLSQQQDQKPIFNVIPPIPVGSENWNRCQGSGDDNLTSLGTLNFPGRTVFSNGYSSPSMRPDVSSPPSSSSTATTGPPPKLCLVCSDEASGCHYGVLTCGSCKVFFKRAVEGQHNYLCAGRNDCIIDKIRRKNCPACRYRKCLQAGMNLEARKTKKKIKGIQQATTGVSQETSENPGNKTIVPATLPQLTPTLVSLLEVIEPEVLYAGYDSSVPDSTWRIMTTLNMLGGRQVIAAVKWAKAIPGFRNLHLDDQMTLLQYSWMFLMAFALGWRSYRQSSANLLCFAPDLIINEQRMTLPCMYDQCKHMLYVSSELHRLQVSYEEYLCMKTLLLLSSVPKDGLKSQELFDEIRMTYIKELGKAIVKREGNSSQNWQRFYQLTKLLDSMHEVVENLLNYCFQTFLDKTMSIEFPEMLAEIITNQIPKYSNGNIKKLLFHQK
Method in brief: (§2)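 HeLa or A549 cells transiently transfected with a luciferase reporter under the MMTV promoter (two GREs), in 10% charcoal-stripped FBS. Compound exposure 16 h, then luciferase measured. Activity expressed as percent of the span between DMSO and dexamethasone controls. Mean of at least three runs.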

[4] = molecular target: T1, Glucocorticoid receptor (Homo sapiens); experiment: Transactivation activity at GR-mediated modulation of MMTV promoter activity in human A549 cells transfected with luciferase gene linked to MMTV promoter after 16 hrs by luciferase reporter gene assay; type: cell-based; method in brief: as §2
[5] = Drug uptake in oxazolone-induced Sprague-Dawley rat chronic dermatitis model at 5 mg/kg, po; type: ADME, organism-based; design: dose 5 mg/kg, route oral; conditions: in vivo, read-out: Drug uptake
Method in brief: (§3)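 Exposure measured in female Sprague-Dawley rats in the oxazolone chronic dermatitis model: sensitization Day 0, ear challenge Days 7 and 9, daily oral dosing for 7 d from Day 7. Exposure expressed as µM h. Blood collected ~4-5 h after last dose.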

[6] = molecular target: T1, Glucocorticoid receptor (Homo sapiens); experiment: Transactivation activity at GR-mediated modulation of MMTV promoter activity in human HeLa cells transfected with luciferase gene linked to MMTV promoter after 16 hrs by luciferase reporter gene assay relative to dexamethasone; type: cell-based; method in brief: as §2
Glucocorticoid receptor = molecular target: T2, Glucocorticoid receptor (Homo sapiens, UniProt P04150); experiment: Displacement of [3H]-dexamethasone from human full length GR expressed in insect Sf21 cells
T2 sequence (P04150 whole entry): T1 sequence (whole entry)
Method in brief: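 Human full-length GR expressed in insect cells, incubated with compound and 3H-dexamethasone overnight at 4 °C. Bound radioactivity quantified after filtration capture. Nonspecific binding defined with excess unlabelled dexamethasone. Mean of at least two runs.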

[7] = Drug uptake in oxazolone-induced Sprague-Dawley rat chronic dermatitis model at 25 mg/kg, po; type: ADME, organism-based; design: dose 25 mg/kg, route oral; conditions: in vivo, read-out: Drug uptake; method in brief: as §3
[8] = molecular target: T1, Glucocorticoid receptor (Homo sapiens); experiment: Transactivation activity at GR-mediated modulation of MMTV promoter activity in human A549 cells transfected with luciferase gene linked to MMTV promoter after 16 hrs by luciferase reporter gene assay relative to dexamethasone; type: cell-based; method in brief: as §2
[9] = molecular target: T1, Glucocorticoid receptor (Homo sapiens); experiment: Transrepression activity at glucocorticoid receptor in human LPS and TPA-stimulated U937 cells assessed as effect on glucocorticoid-induced TNFalpha repression by beta lactamase reporter gene assay; type: cell-based; conditions: U-937
Method in brief: (§4)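 U937 cells stably carrying a β-lactamase reporter driven by the human TNF-α promoter (-1083 to +182), in 5% charcoal-stripped FBS. Stimulated with 1 µg/mL LPS plus 50 ng/mL TPA, compound exposure 16 h. β-Lactamase read out. Activity expressed as percent of the span between DMSO and 100 nM dexamethasone controls. Mean of at least three runs.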

[10] = molecular target: T1, Glucocorticoid receptor (Homo sapiens); experiment: Transrepression activity at glucocorticoid receptor in human LPS and TPA-stimulated U937 cells assessed as effect on glucocorticoid-induced TNFalpha repression by beta lactamase reporter gene assay relative to dexamethasone; type: cell-based; conditions: U-937; method in brief: as §4
[11] = Drug uptake in oxazolone-induced Sprague-Dawley rat chronic dermatitis model at 20 mg/kg, po; type: ADME, organism-based; design: dose 20 mg/kg, route oral; conditions: in vivo, read-out: Drug uptake; method in brief: as §3
Rattus norvegicus [12] = experiment: Drug metabolism in oxazolone-induced Sprague-Dawley rat chronic dermatitis model assessed as 2-{2-[(4aS,5R)-1-(4-fluorophenyl)-5-hydroxy-4amethyl- 1,4,4a,5,6,7-hexahydrocyclopenta[f]indazol-5-yl]ethyl}benzamide level at 20 mg/kg, po; type: ADME, organism-based; design: dose 20 mg/kg, route oral; conditions: in vivo
[13] = Drug uptake in oxazolone-induced Sprague-Dawley rat chronic dermatitis model at 15 mg/kg, po; type: ADME, organism-based; design: dose 15 mg/kg, route oral; conditions: in vivo, read-out: Drug uptake; method in brief: as §3
Rattus norvegicus [14] = experiment: Drug metabolism in oxazolone-induced Sprague-Dawley rat chronic dermatitis model assessed as 2-fluoro-6-(2-((4aS,5R)-1-(4-fluorophenyl)-5-hydroxy-4a-methyl-1,4,4a,5,6,7-hexahydrocyclopenta[f]indazol-5-yl)ethyl)-N-(1-(hydroxymethyl)cyclopropyl)benzamide level at 15 mg/kg, po; conditions: in vivo

IP [3] [nM]	IP [4] [nM]	AUC [5] [µM·h]	Emax [6] [%]	Ki (Glucocorticoid receptor) [nM]	AUC [7] [µM·h]	Emax [8] [%]	IP [9] [nM]	Emax [10] [%]	AUC [11] [µM·h]	Drug metabolism (Rattus norvegicus [12]) [µM·h]	AUC [13] [µM·h]	Drug metabolism (Rattus norvegicus [14]) [µM·h]	SMILES	Activity (Rattus norvegicus [1])	Activity (Rattus norvegicus [2])
													C[C@H]1C[C@@H]2[C@H]([C@@H](O)C[C@@]3(C)[C@H]2CC[C@]3(O)C(=O)CO)[C@@]2(C)C=CC(=O)C=C12 [METHYLPREDNISOLONE]	Active	Toxic
130	61	134	66	2	199	60	56	82					C[C@]12Cc3cnn(-c4ccc(F)cc4)c3C=C1CC[C@@]2(O)CCc1ccccc1C(N)=O		
108	212		14	10		23	246	79					CC(C)(C)NC(=O)c1ccccc1CC[C@]1(O)CCC2=Cc3c(cnn3-c3ccc(F)cc3)C[C@@]21C		
			< 5	58		< 5		6					C[C@@]12C(=Cc3c(cnn3-c3ccc(F)cc3)C1O)CC[C@@]2(O)CCc1ccc(F)cc1C(N)=O (stereo not given in full)		
7	6		89	< 1		82	3	90					C[C@]12Cc3cnn(-c4ccc(F)cc4)c3C=C1CC[C@@]2(O)CCc1c(F)cccc1C(N)=O		
83	60		30	4		48	170	62					CC(C)NC(=O)c1ccccc1CC[C@]1(O)CCC2=Cc3c(cnn3-c3ccc(F)cc3)C[C@@]21C		
85	81		17	2		29	127	50					CCCNC(=O)c1ccccc1CC[C@]1(O)CCC2=Cc3c(cnn3-c3ccc(F)cc3)C[C@@]21C		
43	26		17	< 1		25	30	72					CCCNC(=O)c1c(F)cccc1CC[C@]1(O)CCC2=Cc3c(cnn3-c3ccc(F)cc3)C[C@@]21C		
58	36		47	< 1		120	89	70					C[C@]12Cc3cnn(-c4ccc(F)cc4)c3C=C1CC[C@@]2(O)CCc1cc(F)ccc1C(N)=O		
35	23		79	3		104	24	96					C[C@]12Cc3cnn(-c4ccc(F)cc4)c3C=C1CC[C@@]2(O)CCc1cccc(F)c1C(=O)NC1(CO)CC1		
107	39		38	2		51	88	65	75	50			CCNC(=O)c1ccccc1CC[C@]1(O)CCC2=Cc3c(cnn3-c3ccc(F)cc3)C[C@@]21C		
30	33		71	1		83	26	88					CC(C)(CO)NC(=O)c1ccccc1CC[C@]1(O)CCC2=Cc3c(cnn3-c3ccc(F)cc3)C[C@@]21C		
			< 10	155		< 10		12					CNC(=O)c1ccc(CC[C@]2(O)CCC3=Cc4c(cnn4-c4ccc(F)cc4)C[C@@]32C)cc1		
317	193		48	2		49	263	50					CNC(=O)c1ccccc1CC[C@]1(O)CCC2=Cc3c(cnn3-c3ccc(F)cc3)C[C@@]21C		
93	62		21	1		37	123	62					C=CCNC(=O)c1ccccc1CC[C@]1(O)CCC2=Cc3c(cnn3-c3ccc(F)cc3)C[C@@]21C		
1320	1560		6	40		20	958	34					CCNC(=O)c1ccccc1CC[C@]1(O)CCC2=Cc3c(cnn3-c3ccc(F)cc3)C(O)[C@@]21C (stereo not given in full)		
			< 10	15		< 10		< 10					CNC(=O)c1cccc(CC[C@]2(O)CCC3=Cc4c(cnn4-c4ccc(F)cc4)C[C@@]32C)c1		
132	95		16	< 1		24	119	67					C=C(C)CNC(=O)c1c(F)cccc1CC[C@]1(O)CCC2=Cc3c(cnn3-c3ccc(F)cc3)C[C@@]21C		
27	32		33	< 1		41	20	81			64	3.8	CC1(NC(=O)c2c(F)cccc2CC[C@]2(O)CCC3=Cc4c(cnn4-c4ccc(F)cc4)C[C@@]32C)CC1		
11	9		58	< 1		75	10	84					C[C@]12Cc3cnn(-c4ccc(F)cc4)c3C=C1CC[C@@]2(O)CCc1cccc(F)c1C(N)=O		

SMILES	IP [3] [nM]	IP [4] [nM]	AUC [5] [µM·h]	Emax [6] [%]	Ki (Glucocorticoid receptor) [nM]	AUC [7] [µM·h]	Emax [8] [%]	IP [9] [nM]	Emax [10] [%]	AUC [11] [µM·h]	Drug metabolism (Rattus norvegicus [12]) [µM·h]	AUC [13] [µM·h]	Drug metabolism (Rattus norvegicus [14]) [µM·h]	Activity (Rattus norvegicus [1])	Activity (Rattus norvegicus [2])
C[C@]12Cc3cnn(-c4ccc(F)cc4)c3C=C1[C@H](O)C[C@@]2(O)CCc1ccc(F)cc1C(N)=O				< 5	> 400		< 5		< 5						
Cc1cc2cnn(-c3ccc(F)cc3)c2cc1CCC(=O)CCc1ccc(F)cc1C(=O)O				< 5	> 400		< 5		< 5						
